Article PMC9301635 (ACS Omega, 2022)
Like-named read-outs stand apart in the source and are kept apart here. Values belong to the compound of their own block, whether it stands above or below them.

Experiments:
[1] = system: HT29; test: MTT viability test, HT29; format: cell-based, human; conditions: read-out: IC50 HT29 MTT
Procedure, shortened: (§1)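 Cells were grown in RPMI-1640 with 10% FCS and antibiotics at 37 °C, 5% CO2. Seeding per well was CT26 4 × 10^3, HT-29 1.5 × 10^4, SW480 3 × 10^3 and HCT116 5 × 10^3, with overnight adherence. Test compound came from a 200 mM DMSO stock (≤0.1% DMSO final) and was applied at 0–200 μM for 72 h. Viability was read by MTT or crystal violet, in triplicate.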

[2] = target: T1, human COX-2 (Homo sapiens, UniProt P35354); test: biochemical; format: biochemical; conditions: for % inhibition @ 100 μM COX-2: 100 μM compound
T1 sequence (P35354 18-604): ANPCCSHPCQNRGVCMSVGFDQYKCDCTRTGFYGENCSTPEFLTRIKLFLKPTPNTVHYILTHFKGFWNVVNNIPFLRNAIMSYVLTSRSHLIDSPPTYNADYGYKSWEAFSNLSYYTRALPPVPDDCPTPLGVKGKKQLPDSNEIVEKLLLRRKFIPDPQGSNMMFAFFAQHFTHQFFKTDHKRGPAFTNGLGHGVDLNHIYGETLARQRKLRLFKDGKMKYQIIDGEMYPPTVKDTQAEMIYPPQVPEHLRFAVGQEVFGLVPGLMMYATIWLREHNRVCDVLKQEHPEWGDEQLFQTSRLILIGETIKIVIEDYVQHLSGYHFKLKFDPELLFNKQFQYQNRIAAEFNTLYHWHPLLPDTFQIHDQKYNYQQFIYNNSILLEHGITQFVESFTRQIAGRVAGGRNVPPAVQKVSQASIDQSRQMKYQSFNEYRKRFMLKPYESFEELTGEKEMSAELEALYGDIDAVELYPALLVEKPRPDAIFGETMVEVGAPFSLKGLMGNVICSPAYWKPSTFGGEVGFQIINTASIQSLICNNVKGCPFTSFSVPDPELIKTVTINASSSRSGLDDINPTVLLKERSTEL

[3] = system: HT29; test: Crystal violet; format: cell-based, human; conditions: read-out: IC50 HT29 CV
Procedure, shortened: as §1

[4] = system: SW480; test: MTT viability test, SW480; format: cell-based, human; conditions: read-out: IC50 SW480 MTT
Procedure, shortened: as §1

[5] = target: T2, ovine COX-1 (Ovis aries, UniProt P05979); test: COX Fluorescent Inhibitor Screening Assay Kit; format: biochemical; conditions: for % inhibition @ 100 μM COX-1: 100 μM compound
T2 sequence (P05979 25-600): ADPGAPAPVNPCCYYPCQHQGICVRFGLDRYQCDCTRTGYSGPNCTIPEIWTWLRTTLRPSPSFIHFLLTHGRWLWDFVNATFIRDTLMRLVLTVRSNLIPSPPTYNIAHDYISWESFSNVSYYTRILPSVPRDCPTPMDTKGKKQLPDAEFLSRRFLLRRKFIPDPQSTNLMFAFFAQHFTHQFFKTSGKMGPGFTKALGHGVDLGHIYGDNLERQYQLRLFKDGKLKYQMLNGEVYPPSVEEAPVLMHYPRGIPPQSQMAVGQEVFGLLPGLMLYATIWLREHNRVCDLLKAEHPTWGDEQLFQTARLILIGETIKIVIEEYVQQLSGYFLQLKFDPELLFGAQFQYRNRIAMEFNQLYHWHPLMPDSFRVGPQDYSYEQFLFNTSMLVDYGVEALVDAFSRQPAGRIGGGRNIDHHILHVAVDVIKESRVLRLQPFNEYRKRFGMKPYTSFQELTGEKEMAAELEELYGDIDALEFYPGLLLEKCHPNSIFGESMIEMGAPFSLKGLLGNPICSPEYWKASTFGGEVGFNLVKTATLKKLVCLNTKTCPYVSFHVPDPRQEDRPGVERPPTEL

[6] = system: HCT116; test: Crystal violet; format: cell-based, human; conditions: read-out: IC50 HCT116 CV
Procedure, shortened: as §1

[7] = system: CT26; test: Crystal violet; format: cell-based, mouse; conditions: read-out: IC50 CT26 CV
Procedure, shortened: as §1

[8] = system: HCT116; test: MTT viability test, HCT116; format: cell-based, human; conditions: read-out: IC50 HCT116 MTT
Procedure, shortened: as §1

[9] = system: CT26; test: MTT viability test, CT26; format: cell-based, mouse; conditions: read-out: IC50 CT26 MTT
Procedure, shortened: as §1

[10] = system: SW480; test: Crystal violet; format: cell-based, human; conditions: read-out: IC50 SW480 CV
Procedure, shortened: as §1

[11] = system: SW480 cells; test: Caspase activation, ApoStat flow cytometry, SW480; format: cell-based, human; conditions: IC50 dose, 72 h, fluorescence-labeled pan-caspase inhibitor
Procedure, shortened: (§2)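 Seeding in six-well plates was HCT116 2 × 10^5/well and SW480 1.5 × 10^5/well. Cells were exposed to test compound (DMSO vehicle, ≤0.1%) for 72 h. They were then stained with the FITC-labelled pan-caspase inhibitor ApoStat according to the manufacturer's protocol. The percentage of caspase-active cells was measured by flow cytometry. Data are representative of three independent experiments.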

[12] = system: HCT116 cells; test: Cell proliferation, CFSE flow cytometry, HCT116; format: cell-based, human; conditions: HCT116, IC50 dose, 72 h
Procedure, shortened: (§3)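 HCT116 (2 × 10^5/well) or SW480 (1.5 × 10^5/well) cells were prelabelled with 1 μM CFSE in six-well plates. They were then exposed to test compound in culture medium (≤0.1% DMSO) for 72 h. CFSE dilution was measured by flow cytometry. Data are representative of three independent experiments.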

[13] = system: HCT116 cells; test: Caspase activation, ApoStat flow cytometry, HCT116; format: cell-based, human; conditions: IC50 dose, 72 h, fluorescence-labeled pan-caspase inhibitor
Procedure, shortened: as §2

[14] = system: SW480 cells; test: Cell proliferation, CFSE flow cytometry, SW480; format: cell-based, human; conditions: SW480, IC50 dose, 72 h
Procedure, shortened: as §3

[15] = system: HCT116 cells; test: ROS/RNS production, DHR flow cytometry, HCT116; format: cell-based, human; conditions: HCT116, IC50 dose, 72 h
Procedure, shortened: (§4)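 HCT116 (2 × 10^5/well) and SW480 (1.5 × 10^5/well) cells in six-well plates were treated with test compound for 72 h. Treatment was in culture medium containing 1 μM dihydrorhodamine 123 (≤0.1% DMSO). Intracellular ROS/RNS was measured as fluorescence by flow cytometry. Data are representative of three independent experiments.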

[16] = system: SW480 cells; test: ROS/RNS production, DHR flow cytometry, SW480; format: cell-based, human; conditions: SW480, IC50 dose, 72 h
Procedure, shortened: as §4

[17] = system: human breast, bladder, and non-small lung cancer cell lines; conditions: read-out: cytotoxic potential; literature data; cited from earlier work
[18] = system: COX-1; conditions: read-out: IC50(COX-1) literature value; in blood; cited from earlier work

Compound: Sodium rac-[N-(7,8-dicarba-closo-dodecaboran-6-yl)-2-benzonitrile] [compound 5]
IC50 ([1]; 72 h, COX-2 +): 141 ± 7.8 µM
% inhibition @ 100 μM COX-2 ([2]; no BSA): 76%
IC50 ([2]; read-out: IC50 COX-2, no BSA): 33 µM
IC50 ([3]; 72 h, COX-2 +): 182 ± 1.7 µM
IC50 ([4]; 72 h, COX-2 –): 121 ± 4.5 µM
% inhibition @ 100 μM COX-1 ([5]; no BSA): 83%
IC50 ([5]; read-out: IC50 COX-1, no BSA): 40 µM
IC50 ([6]; 72 h, COX-2 –): 115 ± 6 µM
IC50 ([7]; 72 h, COX-2 +): 150 ± 4.9 µM
IC50 ([8]; 72 h, COX-2 –): 129 ± 10 µM
IC50 ([9]; 72 h, COX-2 +): 167 ± 8.8 µM
IC50 ([10]; 72 h, COX-2 –): 84 ± 3.3 µM

Compound: N-(1,2-Dicarba-closo-dodecaboran-9-yl)-2-benzonitrile [2b]
caspase activation, % SW480 cells [11]: 3.2%
IC50 ([1]; 72 h, COX-2 +): 45.6 ± 2.7 µM
cell division rate vs untreated cells [12]: remarkably lower
caspase activation, % HCT116 cells [13]: 1.1%
cell division rate vs untreated cells [14]: remarkably lower
% inhibition @ 100 μM COX-2 ([2]; no BSA): 28%
IC50 ([3]; 72 h, COX-2 +): > 200 µM
ROS/RNS production [15]: increased
IC50 ([4]; 72 h, COX-2 –): 39 ± 1.2 µM
% inhibition @ 100 μM COX-1 ([5]; no BSA): 32%
IC50 ([6]; 72 h, COX-2 –): 35.5 ± 3.1 µM
ROS/RNS production [16]: increased
IC50 ([7]; 72 h, COX-2 +): 47.2 ± 2.3 µM
IC50 ([8]; 72 h, COX-2 –): 34.4 ± 1.8 µM
IC50 ([9]; 72 h, COX-2 +): 38.3 ± 0.4 µM
IC50 ([10]; 72 h, COX-2 –): 24 ± 0.8 µM

Compound: Cc1cccc(Nc2ccccc2C(=O)O)c1C [compound 1, Mefenamic acid, reference compound]
caspase activation, % SW480 cells [11]: 5.2%
IC50 ([1]; Homo sapiens, HT-29, 72 h): > 200 µM
caspase activation, % HCT116 cells [13]: 0.5%
IC50 COX-2 [2]: no IC50 value could be determined
inhibition at 100 µM ([2]; read-out: % inhibition @ 100 μM COX-2): 20%
IC50 ([3]; Homo sapiens, HT-29, 72 h): > 200 µM
IC50 [17]: ~20 µM
IC50 [18]: 1.94 µM
IC50 ([4]; Homo sapiens, SW480, 72 h): 104 ± 6.4 µM
IC50 [5]: 0.12 µM
inhibition plateau COX-1 ([5]; concentration range between 1 and 100 μM): around 60%
inhibition at 100 µM ([5]; read-out: % inhibition @ 100 μM COX-1): 59%
IC50 ([6]; Homo sapiens, HCT-116, 72 h): 101 ± 6.5 µM
IC50 ([7]; Mus musculus, CT26, 72 h): 163 ± 2 µM
IC50 ([8]; Homo sapiens, HCT-116, 72 h): 96.2 ± 7.9 µM
IC50 ([9]; Mus musculus, CT26, 72 h): 114 ± 4.2 µM
IC50 ([10]; Homo sapiens, SW480, 72 h): 120 ± 6.1 µM

Compound: N-(1,7-Dicarba-closo-dodecaboran-9-yl)-2-benzoic acid [3c]
IC50 ([1]; 72 h, COX-2 +): 184 ± 4.5 µM
IC50 ([3]; 72 h, COX-2 +): > 200 µM
IC50 ([4]; 72 h, COX-2 –): 90.6 ± 3.3 µM
% inhibition @ 100 μM COX-1 ([5]; no BSA): 11%
IC50 ([6]; 72 h, COX-2 –): 147 ± 8.6 µM
IC50 ([7]; 72 h, COX-2 +): 160 ± 6.6 µM
IC50 ([8]; 72 h, COX-2 –): 93.2 ± 7.6 µM
IC50 ([9]; 72 h, COX-2 +): 76.5 ± 2.8 µM
IC50 ([10]; 72 h, COX-2 –): 117 ± 7.9 µM

Compound: N-(1,2-Dicarba-closo-dodecaboran-9-yl)-2-benzoic acid [2c]
IC50 ([1]; 72 h, COX-2 +): 183 ± 3.7 µM
IC50 ([3]; 72 h, COX-2 +): > 200 µM
IC50 ([4]; 72 h, COX-2 –): 77.6 ± 0.1 µM
IC50 ([6]; 72 h, COX-2 –): 83.6 ± 3.8 µM
IC50 ([7]; 72 h, COX-2 +): 93.3 ± 5.7 µM
IC50 ([8]; 72 h, COX-2 –): 74.6 ± 4.8 µM
IC50 ([9]; 72 h, COX-2 +): 61.6 ± 0.1 µM
IC50 ([10]; 72 h, COX-2 –): 75.6 ± 4 µM

Compound: N-(1,7-Dicarba-closo-dodecaboran-9-yl)-2-benzonitrile [3b]
caspase activation, % SW480 cells [11]: 6.8%
IC50 ([1]; 72 h, COX-2 +): 46.4 ± 2.9 µM
cell division rate vs untreated cells [12]: remarkably lower
caspase activation, % HCT116 cells [13]: 5.6%
cell division rate vs untreated cells [14]: remarkably lower
% inhibition @ 100 μM COX-2 ([2]; no BSA): 13%
IC50 ([3]; 72 h, COX-2 +): 116 ± 2.2 µM
IC50 ([4]; 72 h, COX-2 –): 23.8 ± 2.1 µM
% inhibition @ 100 μM COX-1 ([5]; no BSA): 22%
IC50 ([6]; 72 h, COX-2 –): 31.8 ± 2.3 µM
IC50 ([7]; 72 h, COX-2 +): 37.4 ± 1.2 µM
IC50 ([8]; 72 h, COX-2 –): 28.2 ± 1.8 µM
IC50 ([9]; 72 h, COX-2 +): 22.4 ± 1.7 µM
IC50 ([10]; 72 h, COX-2 –): 24.9 ± 1.8 µM

Second part, the compound after the results:

IC50 ([1]; 72 h, COX-2 +): > 200 µM
IC50 ([3]; 72 h, COX-2 +): > 200 µM
IC50 ([4]; 72 h, COX-2 –): > 200 µM
% inhibition @ 100 μM COX-1 ([5]; no BSA): 12%
IC50 ([6]; 72 h, COX-2 –): > 200 µM
IC50 ([7]; 72 h, COX-2 +): > 200 µM
IC50 ([8]; 72 h, COX-2 –): > 200 µM
IC50 ([9]; 72 h, COX-2 +): > 200 µM
IC50 ([10]; 72 h, COX-2 –): > 200 µM
Compound: N-(1,12-Dicarba-closo-dodecaboran-2-yl)-2-benzonitrile [4b]

IC50 ([1]; 72 h, COX-2 +): 165 ± 0.3 µM
IC50 ([3]; 72 h, COX-2 +): > 200 µM
IC50 ([4]; 72 h, COX-2 –): 77.8 ± 0.4 µM
% inhibition @ 100 μM COX-1 ([5]; no BSA): 7%
IC50 ([6]; 72 h, COX-2 –): 77.4 ± 3.4 µM
IC50 ([7]; 72 h, COX-2 +): 137 ± 3.1 µM
IC50 ([8]; 72 h, COX-2 –): 67.6 ± 1.3 µM
IC50 ([9]; 72 h, COX-2 +): 72.6 ± 4.5 µM
IC50 ([10]; 72 h, COX-2 –): 76.4 ± 3.5 µM
Compound: N-(1,12-Dicarba-closo-dodecaboran-2-yl)-2-benzoic acid [4c]
